The record followed here is ChEMBL document CHEMBL1140747, “Discovery of potent and selective dipeptidyl peptidase IV inhibitors derived from beta-aminoamides bearing subsituted triazolopiperazines” (J Med Chem, 2008).

Series [1] in a line: Plasma clearance in rat at 1 mg/kg, iv and 2 mg/kg, po. The format is ADME, organism-based.
Series [2] has as its system Rattus norvegicus. Briefly: (§1) Oral bioavailability in rat at 2 mg/kg. The format is ADME, organism-based. The conditions noted are these: in vivo.
Series [3] deals with Xaa-Pro aminopeptidase 1 (Homo sapiens, UniProt Q9NQW7). The series can be described thus: Inhibition of amino peptidase P.
Chain of Xaa-Pro aminopeptidase 1 (Q9NQW7 whole entry): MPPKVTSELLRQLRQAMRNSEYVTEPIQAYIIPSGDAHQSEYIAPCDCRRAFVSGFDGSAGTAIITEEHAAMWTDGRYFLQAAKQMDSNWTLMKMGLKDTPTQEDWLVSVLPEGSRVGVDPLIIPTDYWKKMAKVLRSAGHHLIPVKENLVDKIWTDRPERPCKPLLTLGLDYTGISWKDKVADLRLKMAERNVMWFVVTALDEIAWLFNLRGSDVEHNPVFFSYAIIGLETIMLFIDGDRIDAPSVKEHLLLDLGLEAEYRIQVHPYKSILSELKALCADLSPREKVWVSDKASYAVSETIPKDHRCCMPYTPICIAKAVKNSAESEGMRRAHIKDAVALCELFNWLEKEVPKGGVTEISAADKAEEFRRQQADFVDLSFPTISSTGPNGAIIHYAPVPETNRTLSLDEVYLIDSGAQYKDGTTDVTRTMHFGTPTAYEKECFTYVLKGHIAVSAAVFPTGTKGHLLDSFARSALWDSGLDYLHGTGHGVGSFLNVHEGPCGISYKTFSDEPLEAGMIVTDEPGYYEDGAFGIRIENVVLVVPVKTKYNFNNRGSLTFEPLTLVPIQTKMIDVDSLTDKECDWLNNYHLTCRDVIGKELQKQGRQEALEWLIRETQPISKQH
The target in series [4] is T1, Xaa-Pro dipeptidase (Homo sapiens, UniProt P12955).
T1 sequence (P12955 whole entry): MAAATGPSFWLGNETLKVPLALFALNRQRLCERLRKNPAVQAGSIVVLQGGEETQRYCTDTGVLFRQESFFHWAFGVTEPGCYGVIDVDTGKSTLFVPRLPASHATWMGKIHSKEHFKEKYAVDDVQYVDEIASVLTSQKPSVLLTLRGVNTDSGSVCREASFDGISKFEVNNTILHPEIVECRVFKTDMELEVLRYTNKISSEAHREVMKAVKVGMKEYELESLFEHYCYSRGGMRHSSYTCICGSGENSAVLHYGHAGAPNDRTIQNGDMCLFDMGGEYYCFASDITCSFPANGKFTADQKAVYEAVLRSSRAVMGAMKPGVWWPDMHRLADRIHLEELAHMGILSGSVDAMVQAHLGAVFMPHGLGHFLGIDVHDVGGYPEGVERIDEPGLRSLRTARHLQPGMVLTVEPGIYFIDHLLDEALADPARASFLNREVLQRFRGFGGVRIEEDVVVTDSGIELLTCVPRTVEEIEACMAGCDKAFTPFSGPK
Briefly: Inhibition of prolidase.

The nature of series [5]: Half life in rat at 1 mg/kg, iv and 2 mg/kg, po. The format is ADME, organism-based. The following applies: in vivo.
A short description of series [6]: Plasma clearance in monkey at 1 mg/kg, iv and 2 mg/kg, po. The format is ADME, organism-based, Macaca mulatta. The conditions noted are these: rhesus monkey.
Series [7] deals with Mus musculus. The series can be described thus: Reduction of dextrose induced blood glucose excursion in mouse at 1 mg/kg. The format is functional. More on the design: scale not given: the % may be the effect or the level left. Summed up: (§2)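 Lean mice received a single oral dose of the compound 60 min before an oral dextrose challenge (5 g/kg) in an oral glucose tolerance test. The read-out was the reduction of the dextrose-induced blood glucose excursion. Data are mean ± SEM, n = 7 per group.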

The target in series [8] is T2, Prolyl endopeptidase FAP (Homo sapiens, UniProt Q12884).
T2 sequence (Q12884 whole entry): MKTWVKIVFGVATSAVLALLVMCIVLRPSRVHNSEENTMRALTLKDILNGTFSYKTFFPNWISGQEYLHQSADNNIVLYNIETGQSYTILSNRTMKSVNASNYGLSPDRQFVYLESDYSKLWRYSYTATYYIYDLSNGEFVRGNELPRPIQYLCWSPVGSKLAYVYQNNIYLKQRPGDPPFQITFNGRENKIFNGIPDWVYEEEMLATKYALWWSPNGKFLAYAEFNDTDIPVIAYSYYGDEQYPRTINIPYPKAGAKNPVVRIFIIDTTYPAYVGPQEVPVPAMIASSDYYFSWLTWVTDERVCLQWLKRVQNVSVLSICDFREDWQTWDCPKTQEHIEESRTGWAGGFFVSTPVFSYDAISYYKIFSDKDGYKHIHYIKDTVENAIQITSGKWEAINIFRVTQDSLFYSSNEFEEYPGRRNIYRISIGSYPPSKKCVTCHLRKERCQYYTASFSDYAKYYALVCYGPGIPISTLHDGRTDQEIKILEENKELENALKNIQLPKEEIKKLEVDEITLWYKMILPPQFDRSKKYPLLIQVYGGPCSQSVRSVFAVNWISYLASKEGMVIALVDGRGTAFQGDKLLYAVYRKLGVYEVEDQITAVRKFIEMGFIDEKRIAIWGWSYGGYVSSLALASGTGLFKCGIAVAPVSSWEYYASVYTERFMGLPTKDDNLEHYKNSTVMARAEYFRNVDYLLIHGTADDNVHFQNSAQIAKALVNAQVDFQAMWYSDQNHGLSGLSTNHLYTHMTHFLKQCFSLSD
The series can be described thus: Inhibition of FAP.

Series [9] is described as follows: Oral bioavailability in monkey at 2 mg/kg. The format is ADME, organism-based, Macaca mulatta. The conditions noted are these: rhesus monkey, in vivo.
In series [10] the test system is Mus musculus. Briefly: Reduction of dextrose induced blood glucose excursion in mouse at 0.1 mg/kg. The format is functional. Also noted: scale not given: the % may be the effect or the level left. In a few lines:
as §2

Series [11] is described as follows: Half life in dog at 1 mg/kg, iv and 2 mg/kg, po. The format is ADME, organism-based, Canis lupus familiaris. The conditions noted are these: in vivo.
Series [12] in a line: Plasma clearance in dog at 1 mg/kg, iv and 2 mg/kg, po. The format is ADME, organism-based, Canis lupus familiaris.
Series [13] in a line: as §1. The format is ADME, organism-based. The following applies: in vivo.
In series [14] the target is Dipeptidyl peptidase 8 (Homo sapiens, UniProt Q6V1X1). Briefly: Inhibition of DPP8.
Chain of Dipeptidyl peptidase 8 (Q6V1X1 whole entry): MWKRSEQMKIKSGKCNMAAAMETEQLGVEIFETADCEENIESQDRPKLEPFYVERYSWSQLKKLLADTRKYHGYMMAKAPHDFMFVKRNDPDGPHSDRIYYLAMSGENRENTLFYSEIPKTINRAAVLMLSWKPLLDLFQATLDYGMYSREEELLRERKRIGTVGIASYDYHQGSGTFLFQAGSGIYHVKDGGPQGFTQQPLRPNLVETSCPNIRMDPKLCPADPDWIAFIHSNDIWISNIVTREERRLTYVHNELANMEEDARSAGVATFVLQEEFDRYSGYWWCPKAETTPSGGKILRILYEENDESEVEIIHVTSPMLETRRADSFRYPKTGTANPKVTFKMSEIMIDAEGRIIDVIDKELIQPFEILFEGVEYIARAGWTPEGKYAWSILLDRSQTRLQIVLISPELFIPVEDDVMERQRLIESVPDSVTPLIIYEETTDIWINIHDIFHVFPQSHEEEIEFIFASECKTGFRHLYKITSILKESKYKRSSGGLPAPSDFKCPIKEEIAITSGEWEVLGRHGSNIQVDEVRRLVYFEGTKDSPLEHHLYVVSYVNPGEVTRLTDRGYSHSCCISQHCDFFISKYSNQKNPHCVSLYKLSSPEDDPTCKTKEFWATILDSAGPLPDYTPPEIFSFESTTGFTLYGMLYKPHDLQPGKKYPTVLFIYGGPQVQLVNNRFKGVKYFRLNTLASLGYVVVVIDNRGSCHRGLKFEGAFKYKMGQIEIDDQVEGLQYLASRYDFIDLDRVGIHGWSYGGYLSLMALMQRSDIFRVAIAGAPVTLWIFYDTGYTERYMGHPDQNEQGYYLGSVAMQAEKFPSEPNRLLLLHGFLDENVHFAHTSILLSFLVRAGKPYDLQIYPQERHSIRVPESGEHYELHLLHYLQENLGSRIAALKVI
Series [15] can be described thus: Cmax in rat at 2 mg/kg, po. The format is ADME, organism-based. Also noted: dose 2 mg/kg, route oral. The conditions noted are these: in vivo.
The nature of series [16]: Oral bioavailability in dog at 2 mg/kg. The following applies: in vivo. The format is ADME, organism-based, Canis lupus familiaris.
Series [17] is described as follows: Cmax in monkey at 2 mg/kg, po. The format is ADME, organism-based, Macaca mulatta. More on the design: dose 2 mg/kg, route oral. The following applies: rhesus monkey, in vivo.
The nature of series [18]: Half life in monkey at 1 mg/kg, iv and 2 mg/kg, po. The format is ADME, organism-based, Macaca mulatta. The conditions noted are these: rhesus monkey, in vivo.
The nature of series [19]: Cmax in dog at 2 mg/kg, po. The format is ADME, organism-based, Canis lupus familiaris. More on the design: dose 2 mg/kg, route oral. The conditions noted are these: in vivo.
For series [20], the target named is Dipeptidyl peptidase 2 (Homo sapiens, UniProt Q9UHL4). Briefly: Inhibition of QPP.
Series [21] relates to Plasma. The series can be described thus: Drug level in mouse plasma at 1 mg/kg. The conditions noted are these: in vivo. The format is ADME, organism-based. More on the design: dose 1 mg/kg. Summed up: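 Lean mice, oral OGTT: single oral dose given 60 min before an oral dextrose challenge (5 g/kg). Plasma was sampled 20 min after dextrose for compound concentration, alongside plasma DPP-4 activity and active GLP-1. Values are mean ± SEM, n = 7 per group.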

Series [22] deals with Dipeptidyl peptidase 4 (Mus musculus, UniProt P28843). The series can be described thus: Inhibition of mouse DPP4.
Chain of Dipeptidyl peptidase 4 (Mus musculus, UniProt P28843) (P28843 whole entry): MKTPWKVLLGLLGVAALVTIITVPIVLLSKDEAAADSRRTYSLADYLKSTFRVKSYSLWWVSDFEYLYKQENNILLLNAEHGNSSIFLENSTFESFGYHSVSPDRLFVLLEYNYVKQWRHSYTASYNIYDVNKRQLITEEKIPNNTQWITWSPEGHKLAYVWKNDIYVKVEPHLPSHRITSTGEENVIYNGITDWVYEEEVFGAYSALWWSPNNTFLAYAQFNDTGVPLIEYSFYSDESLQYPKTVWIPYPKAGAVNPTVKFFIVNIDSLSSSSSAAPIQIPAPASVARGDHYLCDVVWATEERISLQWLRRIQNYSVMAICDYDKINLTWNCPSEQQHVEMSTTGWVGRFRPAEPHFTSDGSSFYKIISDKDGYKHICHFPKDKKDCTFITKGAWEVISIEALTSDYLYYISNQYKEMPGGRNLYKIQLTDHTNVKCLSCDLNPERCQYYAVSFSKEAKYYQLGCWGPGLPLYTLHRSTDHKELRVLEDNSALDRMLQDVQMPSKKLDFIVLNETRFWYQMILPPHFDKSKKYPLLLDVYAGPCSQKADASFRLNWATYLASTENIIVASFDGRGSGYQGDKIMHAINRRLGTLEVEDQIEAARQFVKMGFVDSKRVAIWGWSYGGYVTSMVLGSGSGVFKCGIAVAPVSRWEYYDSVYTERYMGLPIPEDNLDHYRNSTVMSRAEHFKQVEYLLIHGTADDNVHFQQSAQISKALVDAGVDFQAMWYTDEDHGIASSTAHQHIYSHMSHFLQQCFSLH
In series [23] the target is Dipeptidyl peptidase 9 (Homo sapiens, UniProt Q86TI2). The series can be described thus: Inhibition of DPP9.
Chain of Dipeptidyl peptidase 9 (Q86TI2 whole entry): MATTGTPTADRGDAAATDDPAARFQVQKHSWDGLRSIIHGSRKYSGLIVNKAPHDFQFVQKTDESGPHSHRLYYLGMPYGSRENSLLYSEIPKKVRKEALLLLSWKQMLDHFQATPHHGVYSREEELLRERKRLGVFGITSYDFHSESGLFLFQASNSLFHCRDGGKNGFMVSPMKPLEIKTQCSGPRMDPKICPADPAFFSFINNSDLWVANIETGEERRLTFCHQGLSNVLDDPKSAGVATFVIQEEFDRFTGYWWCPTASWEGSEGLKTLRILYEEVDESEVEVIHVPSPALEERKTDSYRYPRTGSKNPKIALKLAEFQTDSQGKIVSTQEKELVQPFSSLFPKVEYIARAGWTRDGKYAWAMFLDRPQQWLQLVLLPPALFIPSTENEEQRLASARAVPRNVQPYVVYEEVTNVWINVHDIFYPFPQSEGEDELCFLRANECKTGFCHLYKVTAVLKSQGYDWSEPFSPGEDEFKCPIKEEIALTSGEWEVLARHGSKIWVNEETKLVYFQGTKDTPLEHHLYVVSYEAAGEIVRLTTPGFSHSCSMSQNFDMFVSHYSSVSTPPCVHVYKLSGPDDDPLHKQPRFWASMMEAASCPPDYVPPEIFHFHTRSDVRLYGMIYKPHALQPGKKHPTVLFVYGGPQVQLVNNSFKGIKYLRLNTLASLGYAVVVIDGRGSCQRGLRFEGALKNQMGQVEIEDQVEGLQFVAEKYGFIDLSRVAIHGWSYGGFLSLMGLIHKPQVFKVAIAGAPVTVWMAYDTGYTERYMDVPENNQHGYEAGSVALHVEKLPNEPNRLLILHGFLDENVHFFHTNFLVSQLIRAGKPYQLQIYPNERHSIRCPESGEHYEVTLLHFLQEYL
The target of series [24] is Dipeptidyl peptidase 4 (Homo sapiens, UniProt P27487).
Chain of Dipeptidyl peptidase 4 (Homo sapiens, UniProt P27487) (P27487 whole entry): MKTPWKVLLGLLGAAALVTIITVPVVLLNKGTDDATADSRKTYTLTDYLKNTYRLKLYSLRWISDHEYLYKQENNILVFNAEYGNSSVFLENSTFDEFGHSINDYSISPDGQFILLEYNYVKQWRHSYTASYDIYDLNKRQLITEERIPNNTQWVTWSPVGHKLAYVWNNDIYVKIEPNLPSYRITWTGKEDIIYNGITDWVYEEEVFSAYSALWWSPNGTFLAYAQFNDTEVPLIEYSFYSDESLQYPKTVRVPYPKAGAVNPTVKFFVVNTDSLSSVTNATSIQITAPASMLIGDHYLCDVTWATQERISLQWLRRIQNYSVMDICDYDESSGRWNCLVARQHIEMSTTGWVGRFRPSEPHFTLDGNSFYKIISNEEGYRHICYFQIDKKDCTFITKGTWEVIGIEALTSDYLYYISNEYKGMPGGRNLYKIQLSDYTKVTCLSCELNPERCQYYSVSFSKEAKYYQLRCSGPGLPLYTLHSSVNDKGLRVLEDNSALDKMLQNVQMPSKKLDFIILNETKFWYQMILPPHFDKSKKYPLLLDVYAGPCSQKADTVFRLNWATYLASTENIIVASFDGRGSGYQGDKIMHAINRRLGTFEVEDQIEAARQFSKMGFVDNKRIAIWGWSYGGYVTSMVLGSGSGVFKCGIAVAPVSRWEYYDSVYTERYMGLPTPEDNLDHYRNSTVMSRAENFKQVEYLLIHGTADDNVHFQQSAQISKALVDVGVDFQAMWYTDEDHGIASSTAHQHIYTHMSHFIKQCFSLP
A short description of series [25]: Oral bioavailability in mouse. The format is ADME, organism-based. The conditions noted are these: in vivo.
Series [26] can be described thus: Oral bioavailability in Zucker fa/fa rat. The format is ADME, organism-based. The following applies: in vivo.

`Cl.N[C@@H](CC(=O)N1CCn2c(nnc2C(F)(F)F)C1)Cc1cc(F)c(F)cc1F` gave a clearance in series [1] of 60 mL/min/kg. Also, the F in series [2] stood at 76%. Also, the IC50 in [3] and in [4] was over 10 µM throughout. Further, the half-life in series [5] was 1.7 h.
As for `C[C@@H]1c2nnc(C(F)(F)F)n2CCN1C(=O)C[C@H](N)Cc1cc(F)c(F)cc1F.Cl`, the clearance came to 29 mL/min/kg in [6], 54 mL/min/kg in [1] and 7.8 mL/min/kg in [12]. For the same molecule, the values for the Activity in series [7] and in series [10] were 55% and 34%, respectively. Further, the IC50 was over 10 µM in series [8]; 17 µM in [14]; over 10 µM in series [3]; over 10 µM in series [4]; over 100 µM in series [20]; 0.011 µM in [22]. Also, the IC50 in series [23] is over 100 µM; in [24], 0.0043 µM. Besides, the results for the bioavailability in [9], in series [13] and in series [16] were 85%, 57% and 91%, respectively. The half-life in [11] was 8.8 h; in [18], 6 h; in series [5], 2.4 h. Further, the Cmax in [15] worked out at 133 nM; in [17], 410 nM; in [19], 756 nM. The same molecule yielded a concentration in series [21] of 190 nM.
Take `Cl.N[C@@H](CC(=O)N1CCn2c(nnc2C(F)(F)F)[C@H]1Cc1ccc(F)cc1)Cc1cc(F)c(F)cc1F` (mixture of isomers): the values for the bioavailability in series [25], in series [26] and in [13] were 6%, 100% and 76%, respectively. For the same molecule, the IC50 in series [8] was over 10 µM; in series [14], 0.332 µM; in series [3], over 10 µM; in series [4], over 10 µM; in series [20], 33 µM; in series [23], 20 µM. Also, half-maximal inhibition in series [24] (IC50) was put at 0.00018 µM. In [1], this molecule returned a clearance of 29 mL/min/kg. The molecule also returned a peak concentration (Cmax) in series [15] of 360 nM. Further, the half-life in series [5] was 1.5 h.
Turning to `CN(C)C(=O)CC1c2nnc(C(F)(F)F)n2CCN1C(=O)C[C@H](N)Cc1cc(F)c(F)cc1F.Cl` (stereo in doubt; 41b), the IC50 in series [8] was over 10 µM; in [14] it was 30 µM; in [3], over 10 µM; in series [4], over 10 µM; in series [20] it was over 100 µM; in series [23] it was over 100 µM. This molecule also gave a half-maximal inhibitory concentration (IC50) in [24] of 0.0028 µM. In [1], the clearance turned out to be 87 mL/min/kg. The molecule also returned a bioavailability in series [13] of 9%. The highest level in series [15] (Cmax) was 4 nM. Further, the half-life in [5] was 2.7 h.
